Compound activity as filed in PubChem BioAssay.
GalR3 antagonist: GalR3 antagonists in HEK293 cells, primary screen, cell-based, fluorescence readout; Galanin receptor type 3 (Homo sapiens), O60755; inhibition, % at 3 µM; 0.44% of 360,000 active; HEK293 GalR3-CNG cAMP membrane potential fluorescence; galR3 body fused to GalR1 C-terminus;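 active = inhibition above the screen-wide average plus 3 SD, cut at about 13% in these data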;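 note: forskolin and galanin both at EC90 stimulate the cells; cAMP rise reported by CNG channel membrane potential dye signal; 0% = forskolin plus galanin with DMSO and 100% = forskolin alone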
TAAR1 agonist: human TAAR1 agonists, primary screen, Fluo-8 calcium fluorescence, CHO RD-HGA16 cells; Trace amine-associated receptor 1 (Homo sapiens), Q96RJ0; vehicle wells 0%, saturating PEA agonist 100%; activation, % at 3 µM; 0.99% of 360,000 active; AID 624467, 2012;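 active = activation above the mean activation of all test compounds in the run plus 3 SD, cut at about 38% in these data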
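System: CHO RD-HGA16 cells carrying human TAAR1 plus Gα16; Incubation: 17-24 h seeding, 75 min 37 °C dye, 30 min RT; Measured by: Fluo-8 fluorescence, 5 s baseline then 140 s kinetic read; Control set: DMSO and PEA EC100; Replication: single well for each compound.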
CHO parental Ca: ATP-evoked calcium signal inhibitors, parental CHO, primary screen, counter-screen for OX1R antagonist project, cell-based, fluorescence, Fluo-8 calcium dye; parental CHO-K1, ATP-induced calcium, Fluo-8 fluorescence; inhibition, % at 5.6 µM; 0.63% of 330,000 active; AID 463079, 2010;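 active = inhibition above that plate's mean sample inhibition plus 3 SD, cut at about 26% in these data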;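 note: 0% = ATP-challenged DMSO wells and 100% = DMSO wells without ATP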
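Measured by: calcium-sensitive Fluo-8 fluorescence / Test system: CHO parental line / Controls: ATP-challenged DMSO wells low, unchallenged DMSO wells high / Measure: % inhibition / Compound: single nominal dose of 5.6 µM per compound / Replicates: single well per compound, no replicates / Reagent: ATP as calcium-mobilizing challenge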
OX1R antag-1: antagonists of human orexin 1 receptor (OX1R); Orexin/Hypocretin receptor type 1 (Homo sapiens), O43613; OX1R-expressing cells, FRET antagonist read-out; inhibition, % at 6.6 µM; 1.8% of 330,000 active; in the data active = inhibition mostly above about 38%, no sharp cut-off; inactive = mostly below about 40%;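 note: 0% = agonist challenge alone and 100% = reference antagonist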
Target sequence (O43613 whole entry, looked up): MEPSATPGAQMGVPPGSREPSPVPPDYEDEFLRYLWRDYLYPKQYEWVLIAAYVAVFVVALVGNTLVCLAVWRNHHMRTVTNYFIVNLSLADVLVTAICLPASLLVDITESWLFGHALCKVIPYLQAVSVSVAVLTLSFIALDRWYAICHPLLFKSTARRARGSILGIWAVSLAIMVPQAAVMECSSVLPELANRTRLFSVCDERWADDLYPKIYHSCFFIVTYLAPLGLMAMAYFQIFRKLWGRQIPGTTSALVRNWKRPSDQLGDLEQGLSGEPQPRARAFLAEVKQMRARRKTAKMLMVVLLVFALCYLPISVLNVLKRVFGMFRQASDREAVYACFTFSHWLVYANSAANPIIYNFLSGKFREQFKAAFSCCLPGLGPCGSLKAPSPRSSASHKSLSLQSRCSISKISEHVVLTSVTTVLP
OX1R antag-2: OX1R (HCRTR1) antagonists, primary screen, fluorescence, CHO/OX1R cells, Fluo-8 calcium, orexin A. Orexin/Hypocretin receptor type 1 (Homo sapiens), O43613. Fluo-8 calcium fluorescence. inhibition, % at 5 µM. 0.43% of 330,000 active. AID 434989, 2010;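 active = inhibition above its plate's threshold, mean inhibition of all tested compounds on the plate plus 3 SD, cut at about 37% in these data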;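 note: 0% = orexin A challenge wells and 100% = SB-334867-A antagonist wells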
TAAR1 antagonist: human TAAR1 antagonists, primary screen, Fluo-8 calcium fluorescence, CHO RD-HGA16 cells; 1.5% of 360,000 active; inhibition, % at 3 µM; antagonist; Trace amine-associated receptor 1 (Homo sapiens), Q96RJ0;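 active = inhibition above a per-plate cutoff, the mean inhibition of test compounds on that plate plus 3 SD, cut at about 49% in these data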;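 note: 0% = DMSO plus EC80 beta-PEA response and 100% = DMSO alone without agonist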
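Assay system: RD-HGA16 CHO cells with stable hTAAR1 and Gα16 / Reagent: EC80 β-phenethylamine stimulus / Doses: 3 µM, single point / Timing: dye loading 75 min at 37 °C, then 30 min room temperature / Measured by: Fluo-8 intracellular calcium dye fluorescence, real-time kinetic reads / Controls: vehicle wells and EC80 agonist wells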
The depositor's hits bear a star; nt = no result shown. Rows were chosen to be rich in hits. Some 4.2% of all compounds tested hit in one or more screens of this group.

SMILES	GalR3 antagonist	TAAR1 agonist	CHO parental Ca	OX1R antag-1	OX1R antag-2	TAAR1 antagonist
Cc1c(C(C)(C)O)[nH]c2cc(C(F)(F)F)ccc12	-4	15	-8	26	-8	6
CCc1ccc(N2C(=O)CN(Cc3cc(OC)c(OC)c(OC)c3)C2=S)cc1	3	8	-13	17	-29	-8
C[C@@H](NC(=O)c1nc[nH]c1C(=O)OCc1ccccc1)c1ccccc1	-6	22	-27	4	-29	32
Cn1cnc([N+](=O)[O-])c1Sc1ccc(C(C)(C)C)cc1	-6	42*	-2	-2	-1	28
Cn1cc([N+](=O)[O-])c(C(=O)Nc2ccc(C(=O)N3CCCCC3)cc2)n1	0	1	-10	73*	-16	2
COc1ccc(CCn2c(=N)c(C(=O)NCC3CCCO3)cc3c(=O)n4ccccc4nc32)cc1 (stereo unspecified)	2	1	-17	58*	-14	-18
CCCCNC(=O)CSc1nc2cc3c(cc2c(=O)n1CCCC(=O)NCCc1ccc(OC)c(OC)c1)OCO3	-2	-2	-8	2	-24	-20
Cc1nn(Cc2ccc(F)cc2)c(C)c1NC(=O)c1nn(C)cc1Cl	-1	2	-20	12	-31	4
FC(F)(F)c1nc2cc3nc4ccccc4[nH]c3cc2n1	7	3	-8	54*	-9	-2
CCOC(=O)c1cnc(SC2CC(=O)N(c3cccc(OC)c3)C2=O)nc1N (stereo unspecified)	4	8	-20	24	-26	6
O=C(N/N=C/c1ccc([N+](=O)[O-])cc1)c1[nH]ncc1Br	-7	4	-5	58*	-13	-6
NS(=O)(=O)c1ccc(CCNCc2cc(Br)ccc2OCc2ccccc2F)cc1	-8	8	60*	20	49*	36
Cc1nc(/N=C(\N)NC(=O)c2ccccc2)nc2ccccc12	nt	nt	-22	72*	27	nt
CCN(CC(=O)Nc1ccc(OC)cc1)C(=O)c1cc(-c2cccs2)nn1-c1ccccc1	-4	10	-8	9	-8	62*
CCN(CC)C(=O)c1cc([N+](=O)[O-])cc2c1-c1ccc([N+](=O)[O-])cc1C2=C(C#N)C#N	-2	2	-15	71*	-27	-9
Cc1c(C(=O)N2CCCCC2)nn(-c2ccc(Cl)cc2)c(=O)c1C#N	-2	1	-20	61*	-23	-11
CC1CCN(C(C(=O)Nc2ccc(C(C)C)cc2)c2ccc3c(c2)OCO3)CC1 (stereo unspecified)	-1	2	31*	13	-27	-30
Cc1ccc(-c2nnn(CC(=O)N(CCCO)C(C(=O)NC3CCCC3)c3ccc(F)cc3)n2)o1 (stereo unspecified)	-1	2	-14	3	-26	-14
CCOC(=O)NC(NC(=S)Nc1ccc(OCC)cc1)C(Cl)(Cl)Cl (stereo unspecified)	-11	4	-7	14	2	-6
C=CS(=O)(=O)N(Cc1ccccc1Br)[C@H](CO)Cc1ccccc1	-2	22	nt	nt	nt	15
Cc1cccn2c(=O)c3cc(C(=O)NCC4CCCO4)c(=N)n(CCN4CCOCC4)c3nc12 (stereo unspecified)	-3	13	-18	162*	-5	-6
COc1ccc(C2=Nn3c(nnc3-c3ccccc3F)SC2)cc1OC1CCCC1	6	3	-12	23	32	66*
CCN1CCN(c2ccc(S(=O)(=O)N3CCOCC3)cc2NC(=O)c2cc(Cl)nc3ccccc23)CC1	-5	3	-21	13	-23	-34
N#Cc1c(-c2ccccc2)nc(SCC(=O)N2c3ccccc3Sc3ccccc32)[nH]c1=O	1	14	-5	76*	-15	10
CCCn1c(=N)c(C(=O)NCC2CCCO2)cc2c(=O)n3cccc(C)c3nc21 (stereo unspecified)	-3	0	-5	56*	-7	9
SMILES	GalR3 antagonist	TAAR1 agonist	CHO parental Ca	OX1R antag-1	OX1R antag-2	TAAR1 antagonist
CC1(CC(=O)N/N=C/c2cc([N+](=O)[O-])c(O)cc2O)OCCO1	-3	4	-2	52*	-2	7
Cc1ccc(S(=O)(=O)N2CCN(c3ccnc4cc(Cl)ccc34)CC2)cc1	-7	1	56*	31	53*	45
CC[C@H](C)Cc1cn([C@@H](CCCCNC(=O)OC(C)(C)C)C(=O)NCCCCCCCCCCC(=O)N2CCN(C(=O)OC(C)(C)C)CC2)nn1	-6	14	20	8	8	63*
CCCCn1c(N)c(N(CCC(C)C)C(=O)COC(=O)c2ccc([N+](=O)[O-])s2)c(=O)[nH]c1=O	-3	2	-12	35*	-12	-17
CCO[C@@H]1OC(C(=O)NCc2ccccc2)=C[C@H](c2csc3ccccc23)[C@H]1CCCO	-7	25	2	30	10	54*
CCOC(=O)N1CCN(C(=O)COc2cc(=O)n(CC)c3ccccc23)CC1	-3	12	-15	10	-21	8
COc1ccc(CN(C)C(=O)C(Cc2ccccc2)NC(=O)c2ccccc2)c(OC)c1OC (stereo unspecified)	-7	10	nt	nt	nt	54*
CCCCC(=O)N1CCN(c2nc3ccc(Cl)cc3s2)CC1	-11	2	14	12	2	-19
O=S(=O)(NCc1csc(-c2cccnc2)n1)c1ccc(Br)cc1	0	1	-20	38*	-11	-28
COc1cc(S(=O)(=O)N2CCN=C2c2ccccc2)c(OC)cc1Cl	-2	3	-21	20	-23	-19
CCOC(=O)c1cc(CC)sc1N	-5	5	-6	14	-4	-28
COc1ccccc1C(CC(=O)Nc1ccc(Cl)cc1)c1ccc(OC(C)C)cc1 (stereo unspecified)	1	-1	-15	15	-23	7
O=[N+]([O-])c1ccc(N2CCCCC2)cn1	-5	2	0	46	-6	-17
CCn1ncc(-c2ccnc3cc(C(=O)O)nn23)c1C	-3	1	-14	22	-14	7
CC(Oc1cccc(Cl)c1)C(=O)Nc1ccc(S(=O)(=O)NC2=NCCCCC2)cc1 (stereo unspecified)	1	40*	11	5	7	13
O=[N+]([O-])c1ccc(-c2nc3ccc([N+](=O)[O-])cc3[nH]2)cc1	-2	12	13	67	8	15
C#CCOCCOCCOCCNc1nc(N2CCN(C(=O)CCCCCCCCCCNC(=O)[C@H](CCCCN)n3cc(C[C@@H](C)CC)nn3)CC2)nc(N2CCN(C(=O)CCCCCCCCCCNC(=O)[C@H](CCCCN)n3cc(C[C@@H](C)CC)nn3)CC2)n1	nt	nt	101*	-9	33	nt
